Measurements from different studies.
Compare with care: the assays were run in different laboratories.
BRD4 BD2: Bromodomain-containing protein 4, BD2 (BRD4, Homo sapiens, UniProt O60885)
BRD4 BD1: Bromodomain-containing protein 4, BD1 (BRD4, Homo sapiens, UniProt O60885)

SMILES	target	test	setting	measurement	value
CN(C)CCN1CCN(c2nc(NCc3cccc(Cl)c3)c3cc(-c4ccc(=O)n(C)c4)ccc3n2)CC1	BRD4 BD2	thermal stability, DSF	250 µM	ΔTm	11 °C
CC(C)[C@@H]1NC(=O)[C@@H]2CCCN2C(=O)[C@H](Cc2ccccc2)NC(=O)CSC[C@@H](C(=O)N[C@@H](Cc2ccc(O)cc2)C(N)=O)NC(=O)[C@H](Cc2c[nH]c3ccccc23)NC(=O)[C@H](CCCCN)NC(=O)[C@H](Cc2ccccc2)N(C)C(=O)[C@H](Cc2ccccc2)NC1=O	BRD4 BD1	thermal stability, DSF	100 µM	ΔTm	-0.52 °C
Cc1cc2c(NC(=O)c3cccc(C(=O)O)c3)cccc2nn1	BRD4 BD1	thermal stability, DSF	100 µM	ΔTm	1.4 °C
NS(=O)(=O)c1ccc(Nc2nc(-c3ccc(F)cc3)c3ccccc3n2)cc1	BRD4 BD2	binding, competition with immobilised ligand	1 µM	remaining binding	4%
Cc1cnc(Nc2ccc(OCCN3CCCC3)cc2)nc1Nc1cccc(S(=O)(=O)NC(C)(C)C)c1	BRD4 BD1	thermal stability, DSF	10 µM	ΔTm	3.8 °C
COc1cc(C(=O)N2CCC(N3CCN(C)CC3)CC2)ccc1Nc1ncc2c(n1)N(C)c1ccccc1C(=O)N2C	BRD4 BD1	thermal stability, DSF	10 µM	ΔTm	2.1 °C
Cn1cc(C(=O)Nc2cccc(C(=O)O)c2)ccc1=O	BRD4 BD1	thermal stability, DSF	100 µM	ΔTm	0.9 °C
C[S+]([O-])c1ccc(-c2nc(-c3ccncc3)c(-c3ccc(F)cc3)[nH]2)cc1 (stereo not drawn)	BRD4 BD1	thermal stability, DSF	10 µM	ΔTm	1.32 °C
CC(C)(C)c1cc(NC(=O)Nc2ccc(-c3cn4c(n3)sc3cc(OCCN5CCOCC5)ccc34)cc2)no1	BRD4 BD1	thermal stability, DSF	100 µM	ΔTm	< 1 °C
